Reference: PMC8828683 (Stem Cell Reports, 2022)

Legend:
[1] = tested on: H108 normal skin fibroblast; assay: Cellular ATP level; type: cell-based, human; conditions: read-out: IC50 ATP
Outline: (§1)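 Cellular ATP was measured with a CellTiter-Glo luminescence viability assay after exposure to a concentration range of test compound. IC50 is the average of three independent assays. Mean IC50s across differentiated or human pluripotent lines, and their ratio, are derived from the per-line values.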

[2] = tested on: HFF-1 normal skin fibroblast; assay: Cells with <2N DNA by FACS of permeabilized cells stained with PI; type: cell-based, human; conditions: read-out: IC50 DNA (50% of cells with <2N DNA); HFF-1
Outline: (§2)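 Cells were exposed to a range of test compound concentrations alongside vehicle (DMSO) controls. They were then permeabilized, stained with propidium iodide, and DNA content was read by flow cytometry. IC50 is the concentration at which 50% of cells hold <2N DNA, from 3 independent repetitions with SEM. Line averages and differentiated/pluripotent ratios are derived from these IC50s. NTERA-2 was also run as a time course at 5 μM, normalized to vehicle at each time point.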

differentiated cells [3] = assay: DNA loss; type: cell-based; conditions: read-out: IC50 DNA loss, on average; average over differentiated cells
Outline: as §2

SCUi24 iPSC [4] = assay: Live cells / PCD by FACS of nonpermeabilized cells stained with annexin-V and PI; type: cell-based, human; conditions: read-out: IC50 Live Cells
Outline: (§3)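 Cells were seeded so that vehicle wells stayed subconfluent, then treated with a range of test compound concentrations for 4 days. Without permeabilization, they were stained with annexin-V-FITC and propidium iodide and analysed by flow cytometry. Double-negative cells (Q3) were scored as live and Q1+Q2 as programmed death. Vehicle was set to 100% viable and 0% dead. Results are the mean of three independent assays with SEM; group averages and ratios are derived from the IC50s.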

[5] = Maximum solubility in DMSO; type: physicochemical
[6] = tested on: VeroE6 normal kidney epithelial; assay: Cellular ATP level; type: cell-based, monkey; conditions: read-out: IC50 ATP
Outline: as §1

NTERA-2 ECCs = assay: Immunoblotting of total cell extracts; type: cell-based, human
Outline: (§4)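 Cells were cultured with 2.5 μM test compound for up to 96 h, and attached plus unattached cells were pooled. Whole-cell RIPA lysates were run on 4–12% Bis-Tris gels, transferred to nitrocellulose and blocked in 5% milk/TBS. Primary antibodies went on overnight at 4°C, followed by infrared secondary antibodies and imager quantitation. Each blot carried untreated U2OS as a shared standard, with Ponceau-S histones for normalization and lighter exposures for quantitation. Adriamycin for 24 h (NTERA-2 1 μM, H108 2 μM) served as a DNA-break control.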

H108 fibroblasts = assay: Immunoblotting of total cell extracts; type: cell-based, human
Outline: as §4

SCUi24 iPSC [7] = assay: Cellular ATP level; type: cell-based, human; conditions: read-out: IC50 ATP
Outline: as §1

TERA-2 ECC = assay: Cells with <2N DNA by FACS of permeabilized cells stained with PI; type: cell-based, human; conditions: read-out: IC50 DNA (50% of cells with <2N DNA)
Outline: as §2

WA01/H1 ESC [8] = assay: Live cells / PCD by FACS of nonpermeabilized cells stained with annexin-V and PI; type: cell-based, human; conditions: read-out: IC50 Live Cells
Outline: as §3

[9] = tested on: H108 normal skin fibroblast; assay: Cells with <2N DNA by FACS of permeabilized cells stained with PI; type: cell-based, human; conditions: read-out: IC50 DNA (50% of cells with <2N DNA)
Outline: as §2

[10] = tested on: HBEC normal lung epithelial; assay: as above; type: cell-based, human; conditions: read-out: IC50 DNA (50% of cells with <2N DNA)
Outline: as §2

WA01/H1 ESC [11] = assay: Cellular ATP level; type: cell-based, human; conditions: read-out: IC50 ATP
Outline: as §1

NTERA-2 ECC = assay: Live cells / PCD by FACS of nonpermeabilized cells stained with annexin-V and PI; type: cell-based, human; conditions: read-out: IC50 Live Cells; NTERA-2 ECC, 4 days
Outline: as §3

WA01/H1 ESC [12] = assay: Cells with <2N DNA by FACS of permeabilized cells stained with PI; type: cell-based, human; conditions: read-out: IC50 DNA (50% of cells with <2N DNA)
Outline: as §2

WA09/H9 ESC = assay: Live cells / PCD by FACS of nonpermeabilized cells stained with annexin-V and PI; type: cell-based, human; conditions: read-out: IC50 Live Cells
Outline: as §3

[13] = tested on: H1-diff (spontaneously differentiated H1 ESCs); assay: as above; type: cell-based, human; conditions: read-out: IC50 Live Cells, 4 days
Outline: as §3

differentiated cells [14] = assay: PCD / live cell loss; type: cell-based; conditions: read-out: IC50 initiation of PCD, on average; average over differentiated cells
Outline: as §3

[15] = tested on: VeroE6 normal kidney epithelial; assay: Live cells / PCD by FACS of nonpermeabilized cells stained with annexin-V and PI; type: cell-based, monkey; conditions: read-out: IC50 Live Cells (PCD)
Outline: as §3

[16] = tested on: GCT27D.C1 teratocarcinoma xenografts; assay: Teratocarcinoma xenograft, daily intraperitoneal injections; type: in vivo, mice
Outline: (§5)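 Six-week-old female […] BALB/c nude mice were injected subcutaneously in the lower right flank with 200 μL of 50% Matrigel holding 2 million NTERA-2 or 5 million GCT27D.C1 cells (eight mice per model). Once tumors were palpable, mice received 40 mg/kg test compound i.p. daily (DMSO solution diluted in sunflower oil to 200 μL) or vehicle. Tumor volume was calculated as length × width² × 0.5 from calipers, TGI was calculated, and body weight was tracked. Tumors were harvested 15 days later.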

[17] = tested on: NTERA-2 teratocarcinoma xenografts; assay: as above; type: in vivo, mice
Outline: as §5

[18] = tested on: VeroE6 normal kidney epithelial; assay: Cells with <2N DNA by FACS of permeabilized cells stained with PI; type: cell-based, monkey; conditions: read-out: IC50 DNA (50% of cells with <2N DNA)
Outline: as §2

[19] = NTERA-2, 2.5 μM WX8, normalized to histones
[20] = H108, 2.5 μM WX8, normalized to histones
[21] = H108 fibroblasts, 2.5 μM WX8 or 2 μM Adriamycin 24 h

C(=N\Nc1nc(Nc2ccccc2)nc(N2CCOCC2)n1)/c1c[nH]c2ccccc12 [WX8]
IC50 [1]: 15 µM
IC50 [2]: 50 µM
IC50 (differentiated cells [3]): 67.5 µM
IC50 (SCUi24 iPSC [4]): 2.5 µM
Maximum solubility [5]: about 30 mg WX8/350μL DMSO
IC50 [6]: 14 µM
CASP3 cleavage (NTERA-2 ECCs; NTERA-2, 2.5 μM WX8): < 2%
PARP cleavage (NTERA-2 ECCs; NTERA-2, 2.5 μM WX8): 41%
Accumulation of p62 protein (NTERA-2 ECCs; [19]): 9 fold
Accumulation of total LC3 protein (NTERA-2 ECCs; [19]): 4 fold
CASP12 cleavage (NTERA-2 ECCs; NTERA-2, WX8): < 2%
Cleaved CASP7 (NTERA-2 ECCs; NTERA-2, WX8): not detected
Accumulation of p62 protein (H108 fibroblasts; [20]): 13 fold
Accumulation of total LC3 protein (H108 fibroblasts; [20]): 10 fold
CASP3 cleavage (H108 fibroblasts; [21]): Neither WX8 nor Adriamycin induced cleavage
PARP cleavage (H108 fibroblasts; [21]): Neither WX8 nor Adriamycin induced cleavage
IC50 (SCUi24 iPSC [7]): 0.4 µM
IC50 (TERA-2 ECC): 5 µM
IC50 (WA01/H1 ESC [8]): 1.9 µM
IC50 [9]: 140 µM
IC50 [10]: 20 µM
IC50 (WA01/H1 ESC [11]): 1.6 µM
IC50 (NTERA-2 ECC): 1.3 µM
IC50 (WA01/H1 ESC [12]): 2 µM
IC50 (WA09/H9 ESC): 2.5 µM
IC50 [13]: > 10 µM
IC50 (differentiated cells [14]): 81.3 µM
IC50 [15]: 60 µM
Tumor growth inhibition (TGI) ([16]; GCT27D.C1 tumors, 40 mg WX8/kg daily i.p.): 78%
OCT4-, SOX2- and Ki67-stained cells in tumor slices ([16]; GCT27D.C1 tumors, 40 mg WX8/kg daily i.p., immunohistochemistry): selectively eliminated cells expressing OCT4 or SOX2 protein with no detectable effect on proliferating cells
Mouse body weights ([16]; GCT27D.C1 xenograft mice, 40 mg WX8/kg daily i.p.): maintained
Effect on teratocarcinoma xenografts ([16]; GCT27D.C1 xenografts, intraperitoneal injections of WX8): Eliminated stem cells and inhibited tumor growth
Tumor growth inhibition (TGI) ([17]; NTERA-2 tumors, 40 mg WX8/kg daily i.p.): 71%
Mouse body weights ([17]; NTERA-2 xenograft mice, 40 mg WX8/kg daily i.p.): maintained
Effect on teratocarcinoma xenografts ([17]; NTERA-2 xenografts, intraperitoneal injections of WX8): Eliminated stem cells and inhibited tumor growth
IC50 [18]: 60 µM
